SUMO HTRF inh – blocks human SUMOylation mediated by UBC9 | P63279 | inhibition, % at 35 µM | HTRF SUMOylation assay, SAE1/SAE2 + UBC9, in vitro | hit rate 0.36% among 290,000 | AID 2006; in the data active means inhibition above about 50%, passing the limit was not always enough
UBC13 inh – inhibitors of human UBC13 polyubiquitin chain formation. inhibition, % at 20 µM. P61088. TR-FRET. hit rate 0.47% among 330,000; in the data active means inhibition above about 45%, passing the limit was not always enough
PREPL inh – inhibits the human prolyl oligopeptidase-like enzyme | Q4J6C6 | inhibition, % at 5.96 µM | AID 2751 | hit rate 0.68% among 320,000 | recombinant PREPL, fluorescence polarization activity-based probe;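 further: 0% = enzyme with DMSO and 100% = wells lacking enzyme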
ALR H2O2 inh – human ALR oxidase inhibition via reduced H2O2; AID 485317; P55789; hit rate 3.8% among 290,000; inhibition, % (concentration not given with the values); purified ALR, DTT oxidation, H2O2 HRP-luminol luminescence;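 active means mean replicate inhibition above about 79%, with every replicate also reaching it, limit read from the data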
Rin1 Abl inh – blocks binding of human Rin1 to Abl. P00519+Q13671. TR-FRET Rin1/Abl binding, biochemical. inhibition, % at 7.35 µM. hit rate 0.4% among 360,000. AID 588664; in the data active means inhibition above about 5%, passing the limit was not always enough
Target sequence (P00519 whole entry, looked up): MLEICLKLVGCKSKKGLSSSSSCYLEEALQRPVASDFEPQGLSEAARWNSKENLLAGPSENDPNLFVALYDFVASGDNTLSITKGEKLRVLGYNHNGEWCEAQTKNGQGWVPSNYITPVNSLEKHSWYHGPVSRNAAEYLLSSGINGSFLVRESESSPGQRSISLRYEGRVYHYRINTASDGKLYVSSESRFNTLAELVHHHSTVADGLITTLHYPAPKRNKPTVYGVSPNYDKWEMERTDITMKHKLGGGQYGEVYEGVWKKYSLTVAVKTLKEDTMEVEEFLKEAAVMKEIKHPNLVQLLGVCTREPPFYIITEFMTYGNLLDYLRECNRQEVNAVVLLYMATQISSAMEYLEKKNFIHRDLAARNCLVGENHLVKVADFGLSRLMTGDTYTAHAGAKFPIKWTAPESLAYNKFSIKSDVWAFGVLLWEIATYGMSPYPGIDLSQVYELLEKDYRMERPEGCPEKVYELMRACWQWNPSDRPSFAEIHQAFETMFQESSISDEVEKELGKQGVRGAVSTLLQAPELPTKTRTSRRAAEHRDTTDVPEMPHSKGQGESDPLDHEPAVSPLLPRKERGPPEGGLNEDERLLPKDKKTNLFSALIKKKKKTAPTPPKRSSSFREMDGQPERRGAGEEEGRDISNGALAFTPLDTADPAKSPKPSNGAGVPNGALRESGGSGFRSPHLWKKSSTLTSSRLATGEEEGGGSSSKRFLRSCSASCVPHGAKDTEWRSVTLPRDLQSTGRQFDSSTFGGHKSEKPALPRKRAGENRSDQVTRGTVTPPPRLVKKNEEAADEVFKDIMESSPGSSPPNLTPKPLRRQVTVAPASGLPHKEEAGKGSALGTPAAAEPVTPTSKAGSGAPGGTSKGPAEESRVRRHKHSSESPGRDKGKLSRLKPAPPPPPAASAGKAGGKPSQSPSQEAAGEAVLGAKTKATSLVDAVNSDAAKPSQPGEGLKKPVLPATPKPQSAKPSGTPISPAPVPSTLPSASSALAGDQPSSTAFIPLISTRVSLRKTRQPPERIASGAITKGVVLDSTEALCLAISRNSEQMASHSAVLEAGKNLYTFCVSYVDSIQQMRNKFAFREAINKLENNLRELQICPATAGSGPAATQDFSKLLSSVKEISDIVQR
Target sequence (Q13671 whole entry, looked up): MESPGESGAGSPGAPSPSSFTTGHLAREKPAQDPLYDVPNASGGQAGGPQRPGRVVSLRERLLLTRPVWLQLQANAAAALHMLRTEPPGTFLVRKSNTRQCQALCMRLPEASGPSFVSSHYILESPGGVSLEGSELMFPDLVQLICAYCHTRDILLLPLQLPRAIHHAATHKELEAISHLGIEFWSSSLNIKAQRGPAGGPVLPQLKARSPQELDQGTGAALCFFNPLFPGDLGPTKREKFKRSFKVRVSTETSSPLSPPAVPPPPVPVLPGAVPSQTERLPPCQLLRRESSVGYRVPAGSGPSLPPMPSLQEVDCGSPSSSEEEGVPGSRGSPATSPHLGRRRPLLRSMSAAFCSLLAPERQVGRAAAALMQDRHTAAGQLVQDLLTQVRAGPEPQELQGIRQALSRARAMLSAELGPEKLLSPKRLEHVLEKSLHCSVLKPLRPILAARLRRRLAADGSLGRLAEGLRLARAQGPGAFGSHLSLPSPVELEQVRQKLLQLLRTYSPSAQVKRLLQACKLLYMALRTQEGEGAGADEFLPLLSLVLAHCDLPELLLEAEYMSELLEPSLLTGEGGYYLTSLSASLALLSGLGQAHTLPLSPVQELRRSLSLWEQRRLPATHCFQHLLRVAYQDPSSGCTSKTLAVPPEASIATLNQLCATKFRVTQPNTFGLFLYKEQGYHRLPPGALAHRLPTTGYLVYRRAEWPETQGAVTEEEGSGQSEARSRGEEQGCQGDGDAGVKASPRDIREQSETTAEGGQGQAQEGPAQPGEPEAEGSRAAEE
RBBP9 inhibitor – human RBBP9 hydrolase inhibition | hit rate 0.2% among 220,000 | AID 1515 | inhibition, % at 7.94 µM | O75884 | recombinant RBBP9, FP-Rh probe fluorescence polarization;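 active means inhibition above the campaign mean of all tested compounds plus 3 SD, cut at about 14% in these data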;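 further: plate controls were DMSO wells with RBBP9 for no effect and wells lacking RBBP9 protein for full effect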
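Assay system: recombinant human RBBP9; Reagent: Serine-hydrolase probe FP-Rh, 375 nM pre-mixing; Doses: 7.94 µM single dose, 0.794% DMSO; Incubation: 30 min then 45 min, 25 °C; Detection: fluorescence polarization (mP), excitation 525 nm, emission 598 nm; Evaluation: percent inhibition from mP, scaled between DMSO and no-protein wells.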
PREPL confirm – confirmation of human PREPL enzyme inhibitors | shares compounds with PREPL inh | recombinant PREPL, fluorescence polarization activity probe | inhibition, % at 5.96 µM | hit rate 67% among 2,000 | AID 2803;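 further: 0% = protein with DMSO and 100% = wells lacking protein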
* = called active by the depositor; ? = inconclusive; / = no result shown. This is a sample that favours compounds with a hit; in the whole collection about 4.3% have one here. Unless noted, no stated cut-off is given here; in the data, active means inhibition above about 43%; inactive means the rest.

SMILES | SUMO HTRF inh | UBC13 inh | PREPL inh | ALR H2O2 inh | Rin1 Abl inh | RBBP9 inhibitor | PREPL confirm
CC(C)(C)[C@@H]1COC(=O)[C@H](Cc2ccc(F)cc2)CC/C=C\C[C@@H](CC(=O)NCCO)C(=O)N1 | / | -3 | 49* | / | -4 | / | 35
Cc1cc(/C=N/NC(N)=S)c(C)n1-c1ccc(Br)cc1 | 16 | -5 | 54* | 41 | -3 | -5 | 45*
CCCC(=O)Nc1ccc(N2CCOCC2)cc1 | 6 | 12 | -4 | 43 | -2 | 0 | /
Nc1c(Cl)ncnc1N/N=C/c1ccc2ccccc2n1 | 14 | / | 64* | 55 | 6.4* | 1 | 53*
CCN(CC)c1ccc(N)cc1 | / | -39 | 64* | 97* | 7 | / | 39
CC(C)CC1=NN2C(=N)/C(=C\c3coc4ccccc4c3=O)C(=O)N=C2S1 | -1 | / | / | / | 0 | -11 | /
CC1CCC(C(C)C)C(OC(=O)Cn2c(-c3ccc(Cl)cc3)[n+](C)c3ccccc32)C1 (centres undefined) | 9 | 25 | 43* | -2 | -1 | 6 | 47*
O=C(COc1ccccc1Cl)NNC(=O)c1ccc2nc[nH]c2c1 | / | 4 | -2 | / | 4 | / | /
COc1ccc([C@H]2CC(=O)C=C(c3ccccc3OC)C2)cc1OC | / | 1 | 5 | -2 | 3 | / | /
C#CCOCCOCCOCCNc1nc(N2CCN(C(=O)CCCCCCCCCCNC(=O)[C@H]([C@@H](C)CC)n3cc(CCCCN=C(N)N)nn3)CC2)nc(N2CCN(C(=O)CCCCCCCCCCNC(=O)[C@H](CO)n3cc(CCCCCN)nn3)CC2)n1 | / | 123* | 54* | -12 | 9 | / | 56*
CCOC(=O)c1c(-c2ccc(-c3ccccc3)cc2)csc1NC(=O)C1C2CCC(O2)C1C(=O)O (centres undefined) | 15 | -14 | 51* | 96* | 0 | -9 | 55*
CCNc1nc(NC(C)C)nc(N(C#N)C(C)C(=O)N(CC)CC)n1 (centres undefined) | 21 | 4 | 4 | -2 | 1 | -3 | /
O=C1NN(c2ccccc2)C(=O)/C1=C\c1cccc(OC(=O)c2cccs2)c1 | 14 | -19 | 57* | 89* | 2 | -2 | 34
CCOc1ccc(/C=C(\C(=O)O)c2ccc(S(=O)(=O)N3CCCCC3)s2)cc1OC | / | 0 | 17 | 3 | 2 | / | /
O=C(C[C@H]1C/C=C\CC[C@@H](Cc2ccc(F)cc2)C(=O)OC[C@H]2CCCN2C1=O)N[C@@H](CO)Cc1ccccc1 | / | 4 | 53* | -14 | -1 | / | 54*
Cc1ccc(NS(=O)(=O)c2ccc(C(=O)Nc3nncs3)cc2)cc1 | / | -4 | 45* | 33 | -2 | / | 8
N#C/C(=C\C1CC2C=CC1C2)c1nc2ccccc2[nH]1 (centres undefined) | 26 | 7 | 48* | -17 | -5 | -6 | 9
COc1ccc(NC(=O)CSc2nc3nc(C)cc(C)c3c(=O)[nH]2)cc1 | 4 | 1 | 45* | -4 | 3 | / | 1
OCCNc1nc(Nc2ccccc2Cl)nc(N2CCCC2)n1 | / | 9 | -2 | 56 | -1 | / | /
O=C(C[C@H]1C/C=C\CC[C@H](Cc2ccc(F)cc2)C(=O)OC[C@H]2CCCN2C1=O)N[C@@H](CO)Cc1ccccc1 | / | 14 | 61* | -9 | 0 | / | 53*
CCCCN1CC(O)=C(c2nc3ccccc3[nH]2)C1=N | -37 | -5 | 6 | 4 | 1 | 4 | /
O=C(CC[C@H]1O[C@@H](n2cnc3c(NC(=O)c4ccccc4)ncnc32)[C@H](O)[C@@H]1O)NCc1ccc(OC(F)(F)F)cc1 | / | / | / | / | 4 | / | /
O=C(CCN1C(=O)S/C(=C\C=C\c2ccccc2)C1=O)Nc1ccc(O)cc1 | 17 | -1 | 43* | 10 | 1 | / | 34
Fc1ccc(CN2C3=NCCCN3c3ccccc32)cc1 | -15 | 1 | 15 | 3 | 0 | 6 | /
CCCn1c(SCC(=O)c2c[nH]c3ccccc23)nnc1-c1ccncc1 | -1 | -2 | 44* | / | 0 | -9 | 35
SMILES | SUMO HTRF inh | UBC13 inh | PREPL inh | ALR H2O2 inh | Rin1 Abl inh | RBBP9 inhibitor | PREPL confirm
CN(C)CCN1C(=O)C(O)=C(C(=O)c2cc3ccccc3o2)C1c1ccc(N(C)C)cc1 (centres undefined) | 4 | -12 | 51* | -77 | -3 | -2 | 54*
COc1ccc(OC)c(Nc2nc(NCCCN(C)C)nc(N)c2[N+](=O)[O-])c1 | 3 | ? | 47* | -6 | -2 | 4 | 38
CCn1c2ccccc2c2cc(CNCc3ccc(OC)cc3OC)ccc21 | -4 | 34 | 49* | -80 | 5 | -2 | 51*
Cc1ccc(Cl)cc1NC(=O)C[n+]1ccc(Cc2ccc([N+](=O)[O-])cc2)cc1 | 2 | 31 | 67* | 15 | 2 | -9 | 6
C=CCSc1nc2c(N)ncnc2n1C1OC(CO)C(O)C1O (centres undefined) | / | / | / | / | 2 | / | /
C/C(=N\Nc1ccc([N+](=O)[O-])cc1)c1cccc(N)c1 | 17 | -67 | 55* | 99* | -5 | -3 | 46*
CC#C[C@]1(O)CC[C@H]2[C@@H]3CCC4=CC(=O)CCC4=C3[C@@H](c3ccc(N(C)C)cc3)C[C@@]21C | -7 | -12 | 50* | / | 0 | -3 | 46*
Cn1cccc1Cc1nnc(SCC(=O)N2CCOCC2)n1CCc1ccccc1 | -3 | 4 | 5 | / | -1 | 0 | /
OCCC1CN(Cc2cccc3nccnc23)CCN1Cc1ccc(F)cc1 (centres undefined) | 9 | 9 | 17 | / | -1 | -2 | /
CNc1snc(C)c1C(=O)OC(C)C(=O)Nc1ccc(F)cc1 (centres undefined) | / | 8 | 1 | -7 | -1 | / | /
CCC1(C)NC(=O)N(CC(=O)Nc2cc(C)on2)C1=O (centres undefined) | / | -15 | 6 | -7 | 2 | / | /
Cc1ccc2c(CC(=O)Nc3ccc(N4CCN(C)CC4)cc3C)coc2c1 | 13 | 9 | 61* | -9 | 0 | -4 | 60*
CC1=C(C)CS(=O)N(c2ccc(S(N)(=O)=O)cc2)C1 (centres undefined) | 34 | 5 | -17 | 73 | -1 | -8 | /
COc1cccc2[nH]c3c(=O)[nH]cnc3c12 | 0 | 6 | / | -26 | -3 | / | /

Source: PubChem BioAssay (several laboratories)
